Assay results as given in ChEMBL document CHEMBL5661979, “Pharmacological inhibition of BMK1 suppresses tumor growth through promyelocytic leukemia protein” (Cancer Cell, 2010).
Calls of active or inactive are those of the source. No cut-off for these calls is given here.

How the values were obtained:
[1] = Inhibition of PCTAIRE2/3 in human HeLa cells lysate at 50 uM pre incubated for 15 mins followed by ADP acyl phosphate probe addition and measured after 10 mins by LC-MS/MS analysis relative to control; conditions: 25 min, condition cancer
[2] = Inhibition of KHS1/2 in human HeLa cells lysate at 2 uM pre incubated for 15 mins followed by ATP acyl phosphate probe addition and measured after 10 mins by LC-MS/MS analysis relative to control; conditions: 25 min, condition cancer
[3] = target: Serine/threonine-protein kinase PLK1 (Homo sapiens, UniProt P53350); experiment: Inhibition of PLK1 splice variant in human HeLa cells lysate at 50 uM pre incubated for 15 mins followed by ADP acyl phosphate probe addition and measured after 10 mins by LC-MS/MS analysis relative to control; format: subcellular; conditions: time 25.0 min
Serine/threonine-protein kinase PLK1, sequence (P53350 whole entry, canonical isoform): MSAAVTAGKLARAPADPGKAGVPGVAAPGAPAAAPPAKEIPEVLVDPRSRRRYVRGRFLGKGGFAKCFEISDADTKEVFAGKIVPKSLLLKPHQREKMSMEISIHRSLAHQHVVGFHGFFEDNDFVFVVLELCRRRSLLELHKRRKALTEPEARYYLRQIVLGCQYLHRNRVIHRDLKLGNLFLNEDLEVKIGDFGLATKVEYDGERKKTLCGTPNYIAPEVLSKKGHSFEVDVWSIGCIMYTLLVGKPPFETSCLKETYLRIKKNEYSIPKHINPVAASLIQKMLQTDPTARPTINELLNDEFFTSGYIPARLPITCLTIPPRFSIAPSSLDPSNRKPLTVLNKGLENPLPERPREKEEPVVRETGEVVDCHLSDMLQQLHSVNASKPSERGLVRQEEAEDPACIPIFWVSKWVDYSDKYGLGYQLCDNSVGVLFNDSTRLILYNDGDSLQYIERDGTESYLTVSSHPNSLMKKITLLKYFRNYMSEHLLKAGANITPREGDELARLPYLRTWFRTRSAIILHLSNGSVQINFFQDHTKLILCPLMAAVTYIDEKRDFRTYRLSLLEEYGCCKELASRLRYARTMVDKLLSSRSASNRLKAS

[4] = Inhibition of HGK/MINK/TNIK in human HeLa cells lysate at 50 uM pre incubated for 15 mins followed by ADP acyl phosphate probe addition and measured after 10 mins by LC-MS/MS analysis relative to control; conditions: 25 min, condition cancer
[5] = target: Serine/threonine-protein kinase greatwall (Homo sapiens) (UniProt Q96GX5); experiment: Inhibition of MASTL in human HeLa cells lysate at 2 uM pre incubated for 15 mins followed by ATP acyl phosphate probe addition and measured after 10 mins by LC-MS/MS analysis relative to control; format: subcellular; conditions: time 25.0 min
Lewis lung carcinoma = experiment: Antitumor activity against mouse LL2 cells allografted in C57Bl/6 mouse assessed as reduction tumor growth at 50 mg/kg, ip administered on day 7 post implantation measured after 17 days; format: functional, organism-based; conditions: time 10.0 day
Summary of the method: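 LL/2 cells (1×10^6, in DMEM) were injected s.c. into the right flank of 6-week-old C57Bl/6 mice on day 0. Dosing was 50 mg/kg i.p. twice daily, starting on day 1, 7 or 10 and continuing to day 17; controls received carrier. 6 mice per treated group. Tumors were measured every 2–3 days.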

[6] = target: Cyclin-dependent kinase 2 (Homo sapiens, UniProt P24941); experiment: Inhibition of CDK2 K1 site in human HeLa cells lysate pre incubated for 15 mins followed by ATP acyl phosphate probe addition and measured after 10 mins by LC-MS/MS analysis; format: subcellular
Summary of the method: (§1)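 KiNativ profiling in HeLa lysate (5 mg/mL total protein). Lysate incubated 15 min with inhibitor at 50, 10, 2, 0.8 or 0 μM. ATP or ADP acylphosphate probe then added (5 μM final) and reacted 10 min. Reaction stopped with urea and analysed by targeted MS, using up to four fragment ions per kinase peptide-probe conjugate. % inhibition taken against untreated lysate. Run in duplicate.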

[7] = target: Insulin-like growth factor 1 receptor (Homo sapiens, UniProt P08069); experiment: Inhibition of IGF1R in human HeLa cells lysate pre incubated for 15 mins followed by ADP acyl phosphate probe addition and measured after 10 mins by LC-MS/MS analysis; format: subcellular
Insulin-like growth factor 1 receptor, sequence (P08069 31-736 limits assumed): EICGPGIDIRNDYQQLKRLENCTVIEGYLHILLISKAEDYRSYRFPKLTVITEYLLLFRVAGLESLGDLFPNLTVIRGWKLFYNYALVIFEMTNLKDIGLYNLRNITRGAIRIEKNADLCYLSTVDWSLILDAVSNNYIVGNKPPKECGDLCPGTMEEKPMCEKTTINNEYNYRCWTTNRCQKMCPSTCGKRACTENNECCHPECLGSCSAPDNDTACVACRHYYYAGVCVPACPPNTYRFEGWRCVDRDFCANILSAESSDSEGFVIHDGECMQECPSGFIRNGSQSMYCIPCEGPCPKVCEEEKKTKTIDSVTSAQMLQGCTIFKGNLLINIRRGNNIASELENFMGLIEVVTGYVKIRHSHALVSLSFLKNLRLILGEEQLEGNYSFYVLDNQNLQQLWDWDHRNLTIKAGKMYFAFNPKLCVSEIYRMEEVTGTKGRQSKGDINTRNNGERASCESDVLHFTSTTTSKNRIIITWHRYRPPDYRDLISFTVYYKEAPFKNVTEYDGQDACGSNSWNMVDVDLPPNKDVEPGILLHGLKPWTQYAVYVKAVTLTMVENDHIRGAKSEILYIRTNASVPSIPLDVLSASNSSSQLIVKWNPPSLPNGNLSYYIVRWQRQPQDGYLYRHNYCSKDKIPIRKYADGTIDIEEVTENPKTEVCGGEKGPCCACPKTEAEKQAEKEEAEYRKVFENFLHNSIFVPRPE
Insulin-like growth factor 1 receptor, sequence (P08069 741-1367 limits assumed): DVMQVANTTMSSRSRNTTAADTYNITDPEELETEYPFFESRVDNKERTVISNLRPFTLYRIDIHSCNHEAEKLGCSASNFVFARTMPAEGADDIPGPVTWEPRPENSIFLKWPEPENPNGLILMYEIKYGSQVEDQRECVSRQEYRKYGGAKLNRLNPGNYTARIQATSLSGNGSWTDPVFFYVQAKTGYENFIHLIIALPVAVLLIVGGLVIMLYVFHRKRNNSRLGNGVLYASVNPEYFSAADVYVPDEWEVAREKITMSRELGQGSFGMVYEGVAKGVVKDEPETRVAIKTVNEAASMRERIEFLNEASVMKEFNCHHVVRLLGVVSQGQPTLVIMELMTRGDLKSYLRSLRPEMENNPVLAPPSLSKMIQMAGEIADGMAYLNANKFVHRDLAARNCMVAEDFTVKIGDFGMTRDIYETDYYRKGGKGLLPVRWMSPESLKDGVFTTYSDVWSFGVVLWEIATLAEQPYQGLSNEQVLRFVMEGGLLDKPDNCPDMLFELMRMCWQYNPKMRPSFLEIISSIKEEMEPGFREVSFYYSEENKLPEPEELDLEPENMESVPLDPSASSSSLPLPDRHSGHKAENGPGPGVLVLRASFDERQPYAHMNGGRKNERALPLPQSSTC

[8] = target: Serine/threonine-protein kinase B-raf (Homo sapiens, UniProt P15056); experiment: Inhibition of BRAF in human HeLa cells lysate pre incubated for 15 mins followed by ATP acyl phosphate probe addition and measured after 10 mins by LC-MS/MS analysis; format: subcellular
Serine/threonine-protein kinase B-raf, sequence (P15056 whole entry, the tested form may be a part): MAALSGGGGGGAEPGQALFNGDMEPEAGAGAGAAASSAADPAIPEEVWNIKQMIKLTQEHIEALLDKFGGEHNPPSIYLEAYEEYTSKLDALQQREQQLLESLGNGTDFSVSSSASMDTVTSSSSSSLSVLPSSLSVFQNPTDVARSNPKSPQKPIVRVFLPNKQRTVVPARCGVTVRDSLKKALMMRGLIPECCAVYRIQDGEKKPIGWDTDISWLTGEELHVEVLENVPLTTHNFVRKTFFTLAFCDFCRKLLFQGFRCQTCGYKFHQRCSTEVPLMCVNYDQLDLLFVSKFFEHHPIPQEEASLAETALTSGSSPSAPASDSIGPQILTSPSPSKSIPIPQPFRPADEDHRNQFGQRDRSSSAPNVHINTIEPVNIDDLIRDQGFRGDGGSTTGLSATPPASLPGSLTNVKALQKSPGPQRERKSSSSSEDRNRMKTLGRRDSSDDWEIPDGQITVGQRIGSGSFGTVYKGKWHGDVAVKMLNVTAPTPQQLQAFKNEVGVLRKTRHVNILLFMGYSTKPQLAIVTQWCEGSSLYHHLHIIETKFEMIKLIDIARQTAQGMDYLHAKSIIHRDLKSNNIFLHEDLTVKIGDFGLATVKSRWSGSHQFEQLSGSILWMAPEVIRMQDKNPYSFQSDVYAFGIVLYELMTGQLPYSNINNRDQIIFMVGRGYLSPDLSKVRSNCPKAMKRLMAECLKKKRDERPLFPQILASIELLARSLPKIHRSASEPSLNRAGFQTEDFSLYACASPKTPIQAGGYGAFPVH
Summary of the method: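 KiNativ-type profiling in HeLa lysate (5 mg/mL total protein). Lysate preincubated 15 min with inhibitor at 50, 10, 2, 0.8 or 0 μM, then ATP or ADP acylphosphate probe added (5 μM final) for 10 min. Reaction stopped with urea and analysed by targeted MS, using up to four fragment ions per kinase peptide-probe conjugate. % inhibition calculated against untreated lysate. Duplicate reactions.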

[9] = target: Tyrosine-protein kinase Lyn (Homo sapiens, UniProt P07948); experiment: Inhibition of LYN in human HeLa cells lysate at 50 uM pre incubated for 15 mins followed by ATP acyl phosphate probe addition and measured after 10 mins by LC-MS/MS analysis relative to control; format: subcellular; conditions: time 25.0 min
Tyrosine-protein kinase Lyn, sequence (P07948 2-512 limits assumed): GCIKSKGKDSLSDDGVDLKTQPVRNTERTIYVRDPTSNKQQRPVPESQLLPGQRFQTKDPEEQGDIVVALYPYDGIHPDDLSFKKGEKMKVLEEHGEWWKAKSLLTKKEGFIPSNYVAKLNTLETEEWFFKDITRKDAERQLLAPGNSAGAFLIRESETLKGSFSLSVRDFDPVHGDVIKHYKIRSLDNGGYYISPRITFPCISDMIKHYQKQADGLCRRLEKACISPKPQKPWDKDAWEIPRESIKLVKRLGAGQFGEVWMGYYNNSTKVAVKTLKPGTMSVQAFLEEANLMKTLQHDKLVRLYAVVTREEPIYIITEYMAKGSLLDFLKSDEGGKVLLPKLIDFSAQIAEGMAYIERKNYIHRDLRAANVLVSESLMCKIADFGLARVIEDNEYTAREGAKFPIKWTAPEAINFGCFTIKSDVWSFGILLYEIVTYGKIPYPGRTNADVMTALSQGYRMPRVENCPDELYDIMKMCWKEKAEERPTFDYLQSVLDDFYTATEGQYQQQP

[10] = target: Serine/threonine-protein kinase Nek8 (Homo sapiens) (UniProt Q86SG6); experiment: Inhibition of NEK8 in human HeLa cells lysate at 2 uM pre incubated for 15 mins followed by ADP acyl phosphate probe addition and measured after 10 mins by LC-MS/MS analysis relative to control; format: subcellular; conditions: time 25.0 min
Serine/threonine-protein kinase Nek8 (Homo sapiens), sequence (Q86SG6 whole entry): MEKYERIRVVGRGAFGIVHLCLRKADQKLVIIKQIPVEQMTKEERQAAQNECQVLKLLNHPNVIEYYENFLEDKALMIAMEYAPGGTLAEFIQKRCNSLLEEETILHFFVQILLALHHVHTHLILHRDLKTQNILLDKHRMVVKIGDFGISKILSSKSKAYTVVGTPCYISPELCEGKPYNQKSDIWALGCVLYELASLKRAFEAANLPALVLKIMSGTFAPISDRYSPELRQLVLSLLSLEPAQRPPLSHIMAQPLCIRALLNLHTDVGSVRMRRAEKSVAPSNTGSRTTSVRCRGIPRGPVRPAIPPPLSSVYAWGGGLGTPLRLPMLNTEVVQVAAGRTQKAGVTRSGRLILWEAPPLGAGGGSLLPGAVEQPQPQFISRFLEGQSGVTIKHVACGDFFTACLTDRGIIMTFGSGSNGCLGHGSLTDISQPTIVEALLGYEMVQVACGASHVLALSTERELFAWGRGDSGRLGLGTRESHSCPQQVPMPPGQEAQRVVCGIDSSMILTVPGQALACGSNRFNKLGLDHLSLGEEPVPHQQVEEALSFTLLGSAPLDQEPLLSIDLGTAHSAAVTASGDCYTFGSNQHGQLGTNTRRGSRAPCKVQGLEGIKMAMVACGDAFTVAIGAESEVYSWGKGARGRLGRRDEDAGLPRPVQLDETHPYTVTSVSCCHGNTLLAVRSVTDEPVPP

[11] = tested on: Tyrosine-protein kinase ABL1 (Homo sapiens), P00519 [F317I]; experiment: Inhibition of ABL1 F317I mutant (unknown origin) assessed as remaining activity at 10 uM by ATP-competition binding assay relative to control
[12] = target: T1, Mitogen-activated protein kinase kinase kinase kinase 2 (Homo sapiens) (UniProt Q12851); experiment: Inhibition of GCK in human HeLa cells lysate at 2 uM pre incubated for 15 mins followed by ADP acyl phosphate probe addition and measured after 10 mins by LC-MS/MS analysis relative to control; format: subcellular; conditions: time 25.0 min
T1 sequence (whole entry): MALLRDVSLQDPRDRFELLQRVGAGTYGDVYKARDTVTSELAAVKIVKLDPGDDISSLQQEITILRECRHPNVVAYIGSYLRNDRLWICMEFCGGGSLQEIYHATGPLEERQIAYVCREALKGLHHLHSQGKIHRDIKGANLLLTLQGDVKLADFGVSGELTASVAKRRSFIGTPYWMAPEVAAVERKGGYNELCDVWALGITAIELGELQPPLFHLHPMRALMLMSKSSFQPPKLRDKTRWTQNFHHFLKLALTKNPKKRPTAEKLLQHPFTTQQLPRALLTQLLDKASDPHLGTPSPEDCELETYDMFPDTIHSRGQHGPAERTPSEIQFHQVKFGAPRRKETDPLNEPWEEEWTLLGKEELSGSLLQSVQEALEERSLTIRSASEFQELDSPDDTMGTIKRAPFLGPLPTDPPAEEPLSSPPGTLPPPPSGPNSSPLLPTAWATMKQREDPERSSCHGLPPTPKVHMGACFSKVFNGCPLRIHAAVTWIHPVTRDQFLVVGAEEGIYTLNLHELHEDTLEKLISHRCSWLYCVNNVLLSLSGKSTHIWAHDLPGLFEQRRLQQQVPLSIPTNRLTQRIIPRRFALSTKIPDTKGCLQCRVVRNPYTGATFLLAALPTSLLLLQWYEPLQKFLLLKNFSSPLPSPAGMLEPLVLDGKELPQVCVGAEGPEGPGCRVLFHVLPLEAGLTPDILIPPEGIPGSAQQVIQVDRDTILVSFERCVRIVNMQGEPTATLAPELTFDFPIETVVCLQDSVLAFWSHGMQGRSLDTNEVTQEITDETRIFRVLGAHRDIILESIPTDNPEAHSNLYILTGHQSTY

[13] = target: Cyclin-dependent kinase 10 (Homo sapiens, UniProt Q15131); experiment: Inhibition of CDK10 in human HeLa cells lysate pre incubated for 15 mins followed by ATP acyl phosphate probe addition and measured after 10 mins by LC-MS/MS analysis; format: subcellular; summary of the method: as §1
Cyclin-dependent kinase 10, sequence (Q15131 whole entry, the tested form may be a part): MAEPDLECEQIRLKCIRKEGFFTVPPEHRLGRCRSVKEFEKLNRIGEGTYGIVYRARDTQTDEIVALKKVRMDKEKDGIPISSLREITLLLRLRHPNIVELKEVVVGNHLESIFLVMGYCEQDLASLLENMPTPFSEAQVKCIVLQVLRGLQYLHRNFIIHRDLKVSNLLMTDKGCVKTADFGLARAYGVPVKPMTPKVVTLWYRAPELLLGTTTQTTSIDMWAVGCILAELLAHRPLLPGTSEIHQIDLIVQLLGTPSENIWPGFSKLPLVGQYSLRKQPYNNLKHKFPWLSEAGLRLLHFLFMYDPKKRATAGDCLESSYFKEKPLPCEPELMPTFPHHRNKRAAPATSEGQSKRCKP

[14] = target: Ribosomal protein S6 kinase alpha-3 (Homo sapiens, UniProt P51812); experiment: Inhibition of RSK2 domain 2 K2 site in human HeLa cells lysate pre incubated for 15 mins followed by ADP acyl phosphate probe addition and measured after 10 mins by LC-MS/MS analysis; format: subcellular
Ribosomal protein S6 kinase alpha-3, sequence (P51812 whole entry, the tested form may be a part): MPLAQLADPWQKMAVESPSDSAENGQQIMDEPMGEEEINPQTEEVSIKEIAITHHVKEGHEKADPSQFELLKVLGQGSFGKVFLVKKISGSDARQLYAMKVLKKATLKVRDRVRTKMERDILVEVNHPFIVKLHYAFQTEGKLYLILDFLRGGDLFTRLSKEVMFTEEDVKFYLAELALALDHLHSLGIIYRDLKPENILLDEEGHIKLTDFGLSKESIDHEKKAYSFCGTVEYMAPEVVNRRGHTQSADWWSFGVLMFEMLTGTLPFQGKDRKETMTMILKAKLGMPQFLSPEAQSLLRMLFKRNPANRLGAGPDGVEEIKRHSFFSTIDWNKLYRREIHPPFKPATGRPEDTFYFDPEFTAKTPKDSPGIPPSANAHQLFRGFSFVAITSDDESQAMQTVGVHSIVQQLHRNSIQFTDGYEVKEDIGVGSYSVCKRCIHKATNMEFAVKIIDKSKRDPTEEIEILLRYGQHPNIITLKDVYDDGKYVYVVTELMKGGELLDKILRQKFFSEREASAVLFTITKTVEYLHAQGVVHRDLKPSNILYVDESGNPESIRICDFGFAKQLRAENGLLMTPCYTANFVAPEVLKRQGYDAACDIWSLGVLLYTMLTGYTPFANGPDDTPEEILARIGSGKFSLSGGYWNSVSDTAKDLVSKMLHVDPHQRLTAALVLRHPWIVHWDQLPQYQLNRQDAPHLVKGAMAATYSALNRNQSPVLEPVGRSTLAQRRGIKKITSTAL

[15] = target: Serine/threonine-protein kinase SMG1 (Homo sapiens, UniProt Q96Q15); experiment: Inhibition of SMG1 in human HeLa cells lysate pre incubated for 15 mins followed by ATP acyl phosphate probe addition and measured after 10 mins by LC-MS/MS analysis; format: subcellular

CCOc1cc(N2CCC(O)CC2)ccc1Nc1ncc2c(n1)N(C)c1ccccc1C(=O)N2C
inhibition at 50 µM [1]: -8.7% | inhibition at 2 µM [2]: -8.6% | inhibition [3]: 13.3% | inhibition at 50 µM [4]: -31.5% | inhibition [5]: 8.1% | Activity (Lewis lung carcinoma): Active | IC50 [6]: > 50 µM | IC50 [7]: > 50 µM | IC50 [8]: > 50 µM | inhibition [9]: -5.2% | inhibition [10]: 30.2% | Activity [11]: 30% | inhibition [12]: 22.6% | IC50 [13]: > 50 µM | IC50 [14]: 47 µM | IC50 [15]: > 50 µM
